Measured values: ChEMBL document CHEMBL1126276, “Synthesis and antimalarial properties of 1-imino derivatives of 7-chloro-3-substituted-3,4-dihydro-1,9(2H,10H)-acridinediones and related structures” (J Med Chem, 1992)

Assays:
Plasmodium berghei [1] = test: (§1) Antimalarial activity in Plasmodium berghei infected mice (Mus musculus) after 20 mg/kg subcutaneous dose; format: functional
Summary of the method: (§2)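 […] in mice infected with a normal drug-sensitive P. berghei strain. Compound dissolved or suspended in sesame or peanut oil, given as a single subcutaneous dose 72 h postinfection.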

Plasmodium berghei [2] = test: Antimalarial activity was measured against mice (Mus musculus) infected with Plasmodium berghei by subcutaneous administration of 40 mg/kg dose; format: organism-based; parameters: dose 40 mg/kg, route subcutaneous; conditions: in vivo, sc; summary of the method: as §2
Plasmodium berghei [3] = test: Antimalarial activity was measured against mice (Mus musculus) infected with Plasmodium berghei by subcutaneous administration of 640 mg/kg dose; format: organism-based; parameters: dose 640 mg/kg, route subcutaneous; conditions: in vivo, sc; summary of the method: as §2
Plasmodium berghei [4] = test: Antimalarial activity was measured against mice (Mus musculus) infected with Plasmodium berghei by subcutaneous administration of 320 mg/kg dose; format: organism-based; parameters: dose 320 mg/kg, route subcutaneous; conditions: in vivo, sc; summary of the method: as §2
Plasmodium berghei [5] = test: Antimalarial activity was measured against mice (Mus musculus) infected with Plasmodium berghei by subcutaneous administration of 80 mg/kg dose; format: organism-based; parameters: dose 80 mg/kg, route subcutaneous; conditions: in vivo, sc; summary of the method: as §2
Plasmodium berghei [6] = test: (§3) Antimalarial activity in Plasmodium berghei infected mice (Mus musculus) after 40 mg/kg subcutaneous dose; format: functional; summary of the method: as §2
Plasmodium berghei [7] = test: Antimalarial activity was measured against mice (Mus musculus) infected with Plasmodium berghei by subcutaneous administration of 160 mg/kg dose; format: organism-based; parameters: dose 160 mg/kg, route subcutaneous; conditions: in vivo, sc; summary of the method: as §2
Plasmodium berghei [8] = test: (§4) Antimalarial activity in Plasmodium berghei infected mice (Mus musculus) after 80 mg/kg subcutaneous dose; format: functional
Summary of the method: (§5)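 Normal drug-sensitive P. berghei strain in mice. Compound dissolved or suspended in sesame or peanut oil, given parenterally as a single subcutaneous dose 72 h postinfection.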

Plasmodium berghei [9] = test: Antimalarial activity in Plasmodium berghei infected mice (Mus musculus) after subcutaneous 160 mg/kg dose; format: functional; summary of the method: as §5
Plasmodium berghei [10] = test: as §3; format: functional; summary of the method: as §5; remark: listed apart in the source
Plasmodium berghei [11] = test: as §1; format: functional; summary of the method: as §5; remark: listed apart in the source
Plasmodium berghei [12] = test: Antimalarial activity in Plasmodium berghei infected mice (Mus musculus) after subcutaneous 640 mg/kg dose; format: functional; summary of the method: as §5
Plasmodium berghei [13] = test: Antimalarial activity in Plasmodium berghei infected mice (Mus musculus) after subcutaneous 320 mg/kg dose; format: functional; summary of the method: as §5
Plasmodium berghei [14] = test: Antimalarial activity in Plasmodium berghei infected mice (Mus musculus) after 10 mg/kg subcutaneous dose; format: functional; summary of the method: as §5
Plasmodium berghei [15] = test: Antimalarial activity Plasmodium berghei infected mice (Mus musculus) after 640 mg/kg subcutaneous dose; format: functional; summary of the method: as §2
Plasmodium berghei [16] = test: Antimalarial activity in Plasmodium berghei infected mice (Mus musculus) after 320 mg/kg subcutaneous dose; format: functional; summary of the method: as §2
Plasmodium berghei [17] = test: Antimalarial activity was measured against mice (Mus musculus) infected with Plasmodium berghei by subcutaneous administration of 20 mg/kg dose; format: organism-based; parameters: dose 20 mg/kg, route subcutaneous; conditions: in vivo, sc; summary of the method: as §2
Plasmodium berghei [18] = test: Antimalarial activity in Plasmodium berghei infected mice (Mus musculus) after 160 mg/kg subcutaneous dose; format: functional; summary of the method: as §2
Plasmodium berghei [19] = test: as §4; format: functional; summary of the method: as §2; remark: listed apart in the source

CN(C)CCC/N=C1\CC(c2ccc(Cl)cc2Cl)Cc2nc3c(Cl)cccc3c(O)c21 (stereo not drawn)
Delta mean survival time (Plasmodium berghei [1]): 0 | No. of toxic deaths (Plasmodium berghei [2]): 1 | No. of toxic deaths (Plasmodium berghei [3]): 5 | No. of toxic deaths (Plasmodium berghei [4]): 5 | No. of toxic deaths (Plasmodium berghei [5]): 4 | Delta mean survival time (Plasmodium berghei [6]): 0.5 | No. of toxic deaths (Plasmodium berghei [7]): 5

CCCCNC(CC)C/N=C1\CC(c2ccc(Cl)cc2Cl)Cc2nc3ccc(Cl)cc3c(O)c21 (stereo not drawn)
No. of cured mice (Plasmodium berghei [8]): 5 | No. of cured mice (Plasmodium berghei [9]): 5 | No. of cured mice (Plasmodium berghei [10]): 5 | No. of cured mice (Plasmodium berghei [11]): 5 | No. of cured mice (Plasmodium berghei [12]): 5 | No. of cured mice (Plasmodium berghei [13]): 5 | No. of cured mice (Plasmodium berghei [14]): 4

O=C1CC(c2ccc(Cl)cc2Cl)Cc2nc3c(Cl)cccc3c(O)c21 (stereo not drawn)
Delta mean survival time (Plasmodium berghei [1]): 0.3 | Delta mean survival time (Plasmodium berghei [15]): 2 | No. of toxic deaths (Plasmodium berghei [2]): 1 | Delta mean survival time (Plasmodium berghei [16]): 4 | No. of toxic deaths (Plasmodium berghei [3]): 4 | No. of toxic deaths (Plasmodium berghei [4]): 2 | No. of toxic deaths (Plasmodium berghei [5]): 1 | Delta mean survival time (Plasmodium berghei [6]): 1.3 | No. of toxic deaths (Plasmodium berghei [17]): 1 | Delta mean survival time (Plasmodium berghei [18]): 1.3 | Delta mean survival time (Plasmodium berghei [19]): 5.3 | No. of toxic deaths (Plasmodium berghei [7]): 2

CCN(CC)CCCC(C)/N=C1\CC(c2ccc(C(F)(F)F)cc2)Cc2nc3ccc(Cl)cc3c(O)c21 (stereo not drawn)
Delta mean survival time (Plasmodium berghei [1]): 10.8 | No. of cured mice (Plasmodium berghei [8]): 4 | No. of cured mice (Plasmodium berghei [9]): 5 | Delta mean survival time (Plasmodium berghei [15]): 3.3 | No. of cured mice (Plasmodium berghei [10]): 5 | No. of cured mice (Plasmodium berghei [11]): 3 | No. of cured mice (Plasmodium berghei [12]): 2 | No. of cured mice (Plasmodium berghei [13]): 3 | No. of toxic deaths (Plasmodium berghei [4]): 2 | No. of toxic deaths (Plasmodium berghei [5]): 1

O=c1c2c(n(O)c3ccc(Cl)cc13)CC(c1cccc(C(F)(F)F)c1)C/C2=N\CCCCN1CCCC1 (stereo not drawn)
No. of toxic deaths (Plasmodium berghei [2]): 3 | Delta mean survival time (Plasmodium berghei [16]): 0.5 | No. of toxic deaths (Plasmodium berghei [3]): 5 | No. of toxic deaths (Plasmodium berghei [4]): 4 | Delta mean survival time (Plasmodium berghei [6]): 4.6 | Delta mean survival time (Plasmodium berghei [19]): 3.7 | No. of toxic deaths (Plasmodium berghei [7]): 5

CN(C)CCC/N=C1\CC(c2ccc(C(F)(F)F)cc2)Cc2nc3ccccc3c(O)c21 (stereo not drawn)
Delta mean survival time (Plasmodium berghei [1]): 5.3 | No. of toxic deaths (Plasmodium berghei [2]): 5 | No. of toxic deaths (Plasmodium berghei [3]): 5 | No. of toxic deaths (Plasmodium berghei [17]): 1 | No. of toxic deaths (Plasmodium berghei [7]): 5

CCN(CC)CC/N=C1\CC(c2ccc(C(F)(F)F)cc2)Cc2c1c(=O)c1cc(Cl)ccc1n2O (stereo not drawn)
Delta mean survival time (Plasmodium berghei [1]): 10.5 | No. of cured mice (Plasmodium berghei [8]): 5 | No. of cured mice (Plasmodium berghei [9]): 4 | No. of cured mice (Plasmodium berghei [10]): 2 | No. of cured mice (Plasmodium berghei [11]): 1 | No. of cured mice (Plasmodium berghei [12]): 3 | No. of cured mice (Plasmodium berghei [13]): 4 | No. of toxic deaths (Plasmodium berghei [3]): 2 | No. of toxic deaths (Plasmodium berghei [4]): 1 | Delta mean survival time (Plasmodium berghei [6]): 10.8 | No. of toxic deaths (Plasmodium berghei [7]): 1

COc1ccccc1C1C/C(=N\CCCN(C)C)c2c(n(O)c3ccc(Cl)cc3c2=O)C1 (stereo not drawn)
No. of toxic deaths (Plasmodium berghei [2]): 1 | No. of toxic deaths (Plasmodium berghei [3]): 5 | Delta mean survival time (Plasmodium berghei [6]): 0.3 | No. of toxic deaths (Plasmodium berghei [7]): 5

Oc1c2c(nc3ccc(Cl)cc13)CC(c1ccc(Cl)cc1Cl)C/C2=N\CCCN1CCCC1 (stereo not drawn)
Delta mean survival time (Plasmodium berghei [1]): 22.9 | No. of cured mice (Plasmodium berghei [8]): 5 | No. of cured mice (Plasmodium berghei [9]): 5 | No. of cured mice (Plasmodium berghei [10]): 5 | No. of cured mice (Plasmodium berghei [11]): 4 | No. of cured mice (Plasmodium berghei [12]): 5 | No. of cured mice (Plasmodium berghei [13]): 5 | No. of cured mice (Plasmodium berghei [14]): 1

CN(C)CCC/N=C1\CC(c2ccc(C(F)(F)F)cc2)Cc2nc3cc(Cl)ccc3c(O)c21 (stereo not drawn)
Delta mean survival time (Plasmodium berghei [1]): 2.1 | No. of toxic deaths (Plasmodium berghei [2]): 3 | No. of toxic deaths (Plasmodium berghei [3]): 5 | No. of toxic deaths (Plasmodium berghei [4]): 5 | No. of toxic deaths (Plasmodium berghei [5]): 3 | Delta mean survival time (Plasmodium berghei [6]): 5.4 | Delta mean survival time (Plasmodium berghei [19]): 6.4 | No. of toxic deaths (Plasmodium berghei [7]): 5

CCN(CC)CCCC/N=C1\CC(c2ccc(Cl)cc2Cl)Cc2nc3ccc(Cl)cc3c(O)c21 (stereo not drawn)
No. of cured mice (Plasmodium berghei [8]): 5 | No. of cured mice (Plasmodium berghei [9]): 5 | No. of cured mice (Plasmodium berghei [10]): 5 | No. of cured mice (Plasmodium berghei [11]): 5 | No. of cured mice (Plasmodium berghei [12]): 5 | No. of cured mice (Plasmodium berghei [13]): 5 | No. of cured mice (Plasmodium berghei [14]): 2

CCCC/N=C1\CC(c2ccc(Cl)c(Cl)c2)Cc2nc3ccc(Cl)cc3c(O)c21 (stereo not drawn)
Delta mean survival time (Plasmodium berghei [15]): 2.5 | No. of toxic deaths (Plasmodium berghei [2]): 4 | Delta mean survival time (Plasmodium berghei [16]): 1.2 | No. of toxic deaths (Plasmodium berghei [3]): 1 | No. of toxic deaths (Plasmodium berghei [5]): 3 | No. of toxic deaths (Plasmodium berghei [17]): 5 | Delta mean survival time (Plasmodium berghei [19]): 1.5 | No. of toxic deaths (Plasmodium berghei [7]): 5

CCN(CC)CCC/N=C1\CC(c2ccc(C(F)(F)F)cc2)Cc2c1c(=O)c1cc(Cl)ccc1n2O (stereo not drawn)
Delta mean survival time (Plasmodium berghei [1]): 10.1 | No. of cured mice (Plasmodium berghei [8]): 2 | No. of cured mice (Plasmodium berghei [9]): 2 | No. of cured mice (Plasmodium berghei [10]): 3 | No. of cured mice (Plasmodium berghei [11]): 2 | No. of cured mice (Plasmodium berghei [13]): 2 | No. of toxic deaths (Plasmodium berghei [3]): 5 | No. of toxic deaths (Plasmodium berghei [4]): 3 | No. of toxic deaths (Plasmodium berghei [5]): 3 | Delta mean survival time (Plasmodium berghei [6]): 16.8 | No. of toxic deaths (Plasmodium berghei [7]): 3

CN(C)CCC/N=C1\CC2(CCCCC2)Cc2c1c(=O)c1cc(Cl)ccc1n2O
No. of toxic deaths (Plasmodium berghei [2]): 5 | No. of toxic deaths (Plasmodium berghei [3]): 5 | No. of toxic deaths (Plasmodium berghei [7]): 5

C=CCNCC/N=C1\CC(c2ccc(C(F)(F)F)cc2)Cc2c1c(=O)c1cc(Cl)ccc1n2O (stereo not drawn)
Delta mean survival time (Plasmodium berghei [1]): 7.8 | No. of cured mice (Plasmodium berghei [8]): 1 | No. of cured mice (Plasmodium berghei [9]): 5 | No. of cured mice (Plasmodium berghei [10]): 2 | No. of toxic deaths (Plasmodium berghei [3]): 5 | No. of toxic deaths (Plasmodium berghei [4]): 5 | No. of toxic deaths (Plasmodium berghei [5]): 3 | Delta mean survival time (Plasmodium berghei [6]): 8.4

O=C1CC(c2ccc(C(F)(F)F)cc2)Cc2c1c(=O)c1cc(Cl)c(F)cc1n2O (stereo not drawn)
Delta mean survival time (Plasmodium berghei [1]): 9 | No. of toxic deaths (Plasmodium berghei [2]): 5 | No. of toxic deaths (Plasmodium berghei [3]): 5 | No. of toxic deaths (Plasmodium berghei [4]): 5 | No. of toxic deaths (Plasmodium berghei [5]): 5 | No. of toxic deaths (Plasmodium berghei [7]): 5

OCCN(CCO)CCC/N=C1\CC(c2ccc(Cl)cc2Cl)Cc2nc3ccc(Cl)cc3c(O)c21 (stereo not drawn)
Delta mean survival time (Plasmodium berghei [1]): 10.9 | No. of cured mice (Plasmodium berghei [8]): 5 | No. of cured mice (Plasmodium berghei [9]): 5 | No. of cured mice (Plasmodium berghei [10]): 4 | No. of cured mice (Plasmodium berghei [11]): 4 | No. of cured mice (Plasmodium berghei [12]): 5 | No. of cured mice (Plasmodium berghei [13]): 5 | Delta mean survival time (Plasmodium berghei [6]): 10.9 | No. of cured mice (Plasmodium berghei [14]): 1

CCn1c2c(c(=O)c3cc(Cl)ccc31)C(=O)CC(c1ccc(C(F)(F)F)cc1)C2 (stereo not drawn)
Delta mean survival time (Plasmodium berghei [15]): 0 | No. of toxic deaths (Plasmodium berghei [2]): 2 | No. of toxic deaths (Plasmodium berghei [3]): 1 | Delta mean survival time (Plasmodium berghei [6]): 0 | Delta mean survival time (Plasmodium berghei [18]): 0 | No. of toxic deaths (Plasmodium berghei [7]): 2

CCN(CC)CC/N=C1\CC(c2ccc(Cl)cc2Cl)Cc2nc3ccc(Cl)cc3c(O)c21 (stereo not drawn)
No. of cured mice (Plasmodium berghei [8]): 5 | No. of cured mice (Plasmodium berghei [9]): 5 | No. of cured mice (Plasmodium berghei [10]): 5 | No. of cured mice (Plasmodium berghei [11]): 5 | No. of cured mice (Plasmodium berghei [12]): 5 | No. of cured mice (Plasmodium berghei [13]): 5 | No. of cured mice (Plasmodium berghei [14]): 5

CN(C)CCC/N=C1\CC(c2ccccc2Cl)Cc2c1c(=O)c1cc(Cl)ccc1n2O (stereo not drawn)
No. of toxic deaths (Plasmodium berghei [2]): 2 | No. of toxic deaths (Plasmodium berghei [3]): 5 | Delta mean survival time (Plasmodium berghei [6]): 3 | Delta mean survival time (Plasmodium berghei [18]): 4 | No. of toxic deaths (Plasmodium berghei [7]): 1

O=c1c2c(n(O)c3ccc(Cl)cc13)CC(c1cccc(C(F)(F)F)c1)C/C2=N\CCCCCN1CCCC1 (stereo not drawn)
No. of toxic deaths (Plasmodium berghei [2]): 4 | No. of toxic deaths (Plasmodium berghei [3]): 5 | Delta mean survival time (Plasmodium berghei [6]): 0.6 | No. of toxic deaths (Plasmodium berghei [7]): 5
